Source: ChEMBL document CHEMBL5329156, “Discovery and development of novel substituted monohydrazides as potent antifungal agents” (RSC Med Chem, 2023)
Converted amounts (≈) assume the structure as drawn.

Columns and labels:
Aspergillus nidulans = test: Antifungal activity against Aspergillus nidulans ATCC 38163 assessed as fungal growth inhibition by double dilution method; type: functional
Pichia kudriavzevii [1] = test: Antifungal activity against Pichia kudriavzevii ATCC 6258 assessed as fungal growth inhibition by double dilution method; type: functional
In short: (§1)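 Broth microdilution after CLSI M27-A3/M38-A2 with minor changes. Single colony grown overnight in YPD at 35 °C, 200 rpm. Compound final range 0.06-31.3 µg/mL; incubated 48 h at 35 °C.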

Clavispora lusitaniae = test: Antifungal activity against Clavispora lusitaniae AR Bank # 398 assessed as fungal growth inhibition by double dilution method; type: functional; in short: as §1
[Candida] auris [2] = Antifungal activity against Candida auris AR Bank # 0384 assessed as fungal growth inhibition by double dilution method; type: functional; settings: Candidozyma auris; in short: as §1
Aspergillus fumigatus [3] = test: Antifungal activity against Aspergillus fumigatus NRRL 5109 assessed as fungal growth inhibition by double dilution method; type: functional
[Candida] auris [4] = Antifungal activity against Candida auris AR Bank # 384 assessed as fungal growth inhibition by double dilution method; type: functional; settings: Candidozyma auris; in short: as §1
J774.A1 = test: Cytotoxicity against J774A.1 cells assessed as reduction in cell viability at 31.3 microg/ml; type: toxicity, cell-based; settings: mouse, dose 31.3 µg/ml
In short: (§2)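 Cells in DMEM with 10% FBS and 1% Pen/Strep, seeded at 10,000 cells/well and held overnight at 37 °C, 5% CO2. Compounds added at final 31.3-0.12 µg/mL (0.05% DMSO vehicle) for 24 h. Resazurin then added for 6 h; fluorescence read at ex 560/em 590. Triton X-100 1% as positive control; values normalized to vehicle. Run in quadruplicate.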

Candida albicans [5] = test: Antifungal activity against itraconazole/fluconazole resistant Candida albicans ATCC MYA-1237 assessed as fungal growth inhibition by double dilution method; type: functional
In short: (§3)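 Broth microdilution after CLSI M27-A3/M38-A2 with minor modifications. A single colony was grown overnight in YPD at 35 °C with shaking at 200 rpm. Cells were mixed 1:1 with compound (final 0.06-31.3 µg/mL, from DMSO stocks) and incubated 48 h at 35 °C.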

Candida albicans [6] = test: Antifungal activity against itraconazole/fluconazole resistant Candida albicans ATCC 90819 assessed as fungal growth inhibition by double dilution method; type: functional; in short: as §3
[Candida] auris [7] = Antifungal activity against Candida auris AR Bank # 381 assessed as fungal growth inhibition by double dilution method; type: functional; settings: Candidozyma auris; in short: as §1
Saccharomyces cerevisiae [8] = test: Antifungal activity against Saccharomyces cerevisiae AR Bank # 399 assessed as fungal growth inhibition by double dilution method; type: functional; in short: as §1
Saccharomyces cerevisiae [9] = test: Antifungal activity against Saccharomyces cerevisiae AR Bank # 400 assessed as fungal growth inhibition by double dilution method; type: functional; in short: as §1
[Candida] auris [10] = Antifungal activity against Candida auris AR Bank # 385 assessed as fungal growth inhibition by double dilution method; type: functional; settings: Candidozyma auris; in short: as §1
[Candida] auris [11] = Antifungal activity against Candida auris AR Bank # 383 assessed as fungal growth inhibition by double dilution method; type: functional; settings: Candidozyma auris; in short: as §1
Nakaseomyces glabratus [12] = test: Antifungal activity against Candida glabrata ATCC 22019 assessed as fungal growth inhibition by double dilution method; type: functional; in short: as §1
[Candida] auris [13] = Antifungal activity against Candida auris AR Bank # 389 assessed as fungal growth inhibition by double dilution method; type: functional; settings: Candidozyma auris; in short: as §1
Nakaseomyces glabratus [14] = test: Antifungal activity against Candida glabrata ATCC 2001 assessed as fungal growth inhibition by double dilution method; type: functional; in short: as §1
Candida albicans [15] = test: Antifungal activity against Candida albicans ATCC 64124 assessed as fungal growth inhibition by double dilution method; type: functional; in short: as §3
[Candida] auris [16] = Antifungal activity against Candida auris AR Bank # 390 assessed as fungal growth inhibition by double dilution method; type: functional; settings: Candidozyma auris; in short: as §1
Aspergillus flavus = test: Antifungal activity against Aspergillus flavus ATCC MYA-3631 assessed as fungal growth inhibition by double dilution method; type: functional
Candida albicans [17] = test: Antifungal activity against itraconazole/fluconazole susceptible Candida albicans ATCC MYA-2310 assessed as fungal growth inhibition by double dilution method; type: functional; in short: as §3
[Candida] auris [18] = Antifungal activity against Candida auris AR Bank # 388 assessed as fungal growth inhibition by double dilution method; type: functional; settings: Candidozyma auris; in short: as §1
Candida duobushaemulonii [19] = test: Antifungal activity against Candida duobushaemulonii AR Bank # 391 assessed as fungal growth inhibition by double dilution method; type: functional; settings: Candidozyma duobushaemuli; in short: as §1
HepG2 = test: Cytotoxicity against human HepG2 cells assessed as reduction in cell viability upto 31.3 microg/ml; type: toxicity, cell-based; settings: dose < 31.3 µg/ml; in short: as §2
Candida albicans [20] = test: Antifungal activity against itraconazole/fluconazole resistant Candida albicans ATCC MYA-1003 assessed as fungal growth inhibition by double dilution method; type: functional; in short: as §3
Pichia kudriavzevii [21] = test: Antifungal activity against Pichia kudriavzevii AR Bank # 397 assessed as fungal growth inhibition by double dilution method; type: functional; in short: as §1
[Candida] haemuloni [22] = Antifungal activity against Candida haemulonii AR Bank # 395 assessed as fungal growth inhibition by double dilution method; type: functional; settings: Candidozyma haemuli; in short: as §1
[Candida] auris [23] = Antifungal activity against Candida auris AR Bank # 386 assessed as fungal growth inhibition by double dilution method; type: functional; settings: Candidozyma auris; in short: as §1
Kodamaea ohmeri = test: Antifungal activity against Kodamaea ohmeri AR Bank # 396 assessed as fungal growth inhibition by double dilution method; type: functional; in short: as §1
Cryptococcus neoformans = test: Antifungal activity against Cryptococcus neoformans ATCC MYA-895 assessed as fungal growth inhibition by double dilution method; type: functional; in short: as §1
HEK293 = test: Cytotoxicity against human HEK-293 cells assessed as reduction in cell viability at 31.3 microg/ml; type: toxicity, cell-based; settings: dose 31.3 µg/ml; in short: as §2
Aspergillus terreus = test: Antifungal activity against Aspergillus terreus ATCC MYA-3633 assessed as fungal growth inhibition by double dilution method; type: functional
Aspergillus fumigatus [24] = test: Antifungal activity against Aspergillus fumigatus NRRL 6113 assessed as fungal growth inhibition by double dilution method; type: functional
Candida albicans [25] = test: Antifungal activity against Candida albicans ATCC 10231 assessed as fungal growth inhibition by double dilution method; type: functional; in short: as §1
Aspergillus fumigatus [26] = test: Antifungal activity against Aspergillus fumigatus NRRL 163 assessed as fungal growth inhibition by double dilution method; type: functional
Candida duobushaemulonii [27] = test: Antifungal activity against Candida duobushaemulonii AR Bank # 394 assessed as fungal growth inhibition by double dilution method; type: functional; settings: Candidozyma duobushaemuli; in short: as §1
Candida albicans [28] = test: Antifungal activity against itraconazole/fluconazole susceptible Candida albicans ATCC MYA-2876 assessed as fungal growth inhibition by double dilution method; type: functional; in short: as §3
[Candida] auris [29] = Antifungal activity against Candida auris AR Bank # 387 assessed as fungal growth inhibition by double dilution method; type: functional; settings: Candidozyma auris; in short: as §1
[Candida] haemuloni [30] = Antifungal activity against Candida haemulonii AR Bank # 393 assessed as fungal growth inhibition by double dilution method; type: functional; settings: Candidozyma haemuli; in short: as §1
[Candida] auris [31] = Antifungal activity against Candida auris AR Bank # 382 assessed as fungal growth inhibition by double dilution method; type: functional; settings: Candidozyma auris; in short: as §1
Candida duobushaemulonii [32] = test: Antifungal activity against Candida duobushaemulonii AR Bank # 392 assessed as fungal growth inhibition by double dilution method; type: functional; settings: Candidozyma duobushaemuli; in short: as §1
[Candida] auris [33] = Antifungal activity against Candida auris AR Bank # 0390 assessed as fungal growth inhibition by double dilution method; type: functional; settings: Candidozyma auris; in short: as §1

SMILES: O=C(NNc1ccc(F)cc1F)c1cnccn1
- MIC (Aspergillus nidulans): 0.49 µg/mL (≈ 1.96 µM)
- MIC (Pichia kudriavzevii [1]): 0.24 µg/mL (≈ 0.959 µM)
- MIC (Clavispora lusitaniae): 3.9 µg/mL (≈ 15.6 µM)
- MIC ([Candida] auris [2]): 3.9 µg/mL (≈ 15.6 µM)
- MIC (Aspergillus fumigatus [3]): > 31.3 µg/mL
- MIC ([Candida] auris [4]): 3.9 µg/mL (≈ 15.6 µM)
- Activity (J774.A1): Non-Toxic
- MIC (Candida albicans [5]): 0.49 µg/mL (≈ 1.96 µM)
- MIC (Candida albicans [6]): 0.98 µg/mL (≈ 3.92 µM)
- MIC ([Candida] auris [7]): 3.9 µg/mL (≈ 15.6 µM)
- MIC (Saccharomyces cerevisiae [8]): 7.8 µg/mL (≈ 31.2 µM)
- MIC (Saccharomyces cerevisiae [9]): 1.95 µg/mL (≈ 7.79 µM)
- MIC ([Candida] auris [10]): 0.98 µg/mL (≈ 3.92 µM)
- MIC ([Candida] auris [11]): 0.98 µg/mL (≈ 3.92 µM)
- MIC (Nakaseomyces glabratus [12]): 3.9 µg/mL (≈ 15.6 µM)
- MIC ([Candida] auris [13]): 0.49 µg/mL (≈ 1.96 µM)
- MIC (Nakaseomyces glabratus [14]): 0.98 µg/mL (≈ 3.92 µM)
- MIC (Candida albicans [15]): 0.98 µg/mL (≈ 3.92 µM)
- MIC ([Candida] auris [16]): 0.98 µg/mL (≈ 3.92 µM)
- MIC (Aspergillus flavus): 7.8 µg/mL (≈ 31.2 µM)
- MIC (Candida albicans [17]): 3.9 µg/mL (≈ 15.6 µM)
- MIC ([Candida] auris [18]): 0.49 µg/mL (≈ 1.96 µM)
- MIC (Candida duobushaemulonii [19]): 0.49 µg/mL (≈ 1.96 µM)
- Activity (HepG2): Non-Toxic
- MIC (Candida albicans [20]): 0.49 µg/mL (≈ 1.96 µM)
- MIC (Pichia kudriavzevii [21]): 1.95 µg/mL (≈ 7.79 µM)
- MIC ([Candida] haemuloni [22]): 1.95 µg/mL (≈ 7.79 µM)
- MIC ([Candida] auris [23]): 0.49 µg/mL (≈ 1.96 µM)
- MIC (Kodamaea ohmeri): 0.98 µg/mL (≈ 3.92 µM)
- MIC (Cryptococcus neoformans): 0.24 µg/mL (≈ 0.959 µM)
- Activity (HEK293): Non-Toxic
- MIC (Aspergillus terreus): 0.98 µg/mL (≈ 3.92 µM)
- MIC (Aspergillus fumigatus [24]): > 31.3 µg/mL
- MIC (Candida albicans [25]): 0.24 µg/mL (≈ 0.959 µM)
- MIC (Aspergillus fumigatus [26]): > 31.3 µg/mL
- MIC (Candida duobushaemulonii [27]): 7.8 µg/mL (≈ 31.2 µM)
- MIC (Candida albicans [28]): 0.98 µg/mL (≈ 3.92 µM)
- MIC ([Candida] auris [29]): 0.49 µg/mL (≈ 1.96 µM)
- MIC ([Candida] haemuloni [30]): 0.24 µg/mL (≈ 0.959 µM)
- MIC ([Candida] auris [31]): 1.95 µg/mL (≈ 7.79 µM)
- MIC (Candida duobushaemulonii [32]): 0.24 µg/mL (≈ 0.959 µM)
- MIC ([Candida] auris [33]): 0.98 µg/mL (≈ 3.92 µM)
